Bioassay records (PubChem BioAssay)
Env fusion inh: inhibitors of HIV-1 Env-driven cell-cell fusion, primary screen, HeLa-JRFL effector, CEM21 target cells, luciferase; actives 1.1% (n = 360,000); inhibition, % at 12.3 µM;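 active means mean replicate inhibition score of at least 50 and every replicate individually at or above 50; inconclusive means only one of the two criteria met; inactive means mean below 50 and not all replicates reaching 50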;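 further: 0% = plate neutral controls and 100% = maraviroc near 300 nM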
FN deposition inh: inhibitors of fibronectin matrix deposition, primary screen, AH1F cells, Alexa488-fibronectin fluorescence, plate reader; AID 743247, 2014; AH1F fibroblasts, overnight; inhibition, % at 12.6 µM; actives 0.086% (n = 350,000);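 active means mean inhibition across replicates of 30% or more, regardless of how many single replicates reach that level; inconclusive means mean under 30% yet at least half of replicates reach 30%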;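 further: positive control wells lacked labelled fibronectin entirely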
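Material: AH1F fibroblast monolayer depositing Alexa488-labelled fibronectin into matrix | Input: 10000 AH1F cells/well | Medium: DMEM plus 2% serum, read in PBS | Reagent: Alexa488-fibronectin, 24 nM final in well | Compound dosing: One dose per compound, pinned | Schedule: 1 h adhesion, overnight exposure | Measured by: Fluorescence at 485 nm excitation, 525 nm emission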
PGC1a acetyl inh: inhibitors of PGC1a acetylation signal, primary screen, cell-based, U2OS, AlphaScreen, inhibitor mode; AlphaScreen anti-acetyl-lysine; with virally co-expressed GCN5 acetyltransferase; inhibition, % at 15.6 µM; actives 0.17% (n = 350,000);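 active means every replicate shows inhibition of at least 40%; inconclusive means mean inhibition at least 40% but some replicate below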;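 further: 0% = neutral control wells and 100% = positive control wells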
PglD inh: C. jejuni PglD acetyltransferase inhibitors, primary screen, biochemical, DTNB colorimetric, single point. UDP-N-acetylbacillosamine N-acetyltransferase PglD (Campylobacter jejuni). inhibition, % at 12.5 µM. AID 602405, 2012. actives 0.098% (n = 360,000). purified PglD enzyme, DTNB colorimetric CoA detection; in the data active means inhibition above about 16%, passing the limit was not always enough; inconclusive means no clear call, values can overlap the other calls
Ecoli rRNA inh: reduced GFP signal of wild-type E. coli, primary screen, bacterial rRNA inhibitor project, GFP/RFP fluorescence, OD600, single point; E. coli WT GFP vs humanized-ribosome RFP mutants, 24 h; hits give low values; DMSO median 0, no signal -100; GFP signal change (wild-type ribosome), % (no concentration beside the values); actives 1.6% (n = 350,000); AID 720706, 2013;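 active means significant combined selectivity score with lowered wild-type GFP, culture density cut under 30%, mutant RFP and density less affected; inactive means any of these conditions unmet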
DENV2 CPE: inhibitors of DENV2 cytopathic effect, primary screen, cell-based, plate reader, single concentration; DENV2-infected cells, cytopathic effect rescue; actives 1.7% (n = 350,000); AID 651640, 2012; CPE inhibition, % at 9.99 µM; in the data active means CPE inhibition above about 20%, passing the limit was not always enough; inconclusive means no clear call, values can overlap the other calls; tested in BHK-21 cells;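 further: 0% = median of neutral control wells and 100% = median of positive control wells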
Active calls of the source: *; ? = inconclusive; nt = no result shown; ! = a repeat was not active; [ ] = remark or other dose. Shown are actives, neighbours in structure and some others; about 3.5% of the full set was active somewhere.

SMILES	Env fusion inh	FN deposition inh	PGC1a acetyl inh	PglD inh	Ecoli rRNA inh	DENV2 CPE
Cc1ccc(S(=O)(=O)N2[C@@H](c3ccc(F)cc3)C(C(=O)O)=CC[C@H]2c2ccc3c(c2)OCO3)cc1	1	8	nt	6	-18	-6
CCNC(=O)C[C@H]1CC[C@H]2[C@H](COc3ccc(NC(=O)c4ccc(F)c(F)c4)cc3C(=O)N2C)O1	nt	19	0	7	2	88*
CCCC#Cc1ccc2c(c1)O[C@H](CN(C)S(=O)(=O)c1cccc(OC)c1)[C@H](C)CN([C@@H](C)CO)S2(=O)=O	-2[16.7 µM]	1	-2	nt	3	nt
C[C@@H]1CN([C@@H](C)CO)C(=O)c2cccc(NS(=O)(=O)c3ccc(F)cc3)c2O[C@@H]1CN(C)Cc1ccc(C(F)(F)F)cc1	58*[16.7 µM]	nt	-17	-2	-3	0
C[C@@H]1CCCCO[C@H](CN(C)C(=O)NC2CCCCC2)[C@H](C)CN([C@H](C)CO)C(=O)c2cc(NC(=O)Nc3ccc(C(F)(F)F)cc3)ccc2O1	0[16.7 µM]	nt	1	-2	4	31*
COCC(=O)Nc1ccc2c(c1)OC[C@@H](C)N(Cc1ccncc1)C[C@@H](C)[C@H](OC)CN(C)C2=O	nt	0	8	2	1	?
C[C@@H]1CCCCO[C@H](CN(C)S(C)(=O)=O)[C@H](C)CN([C@@H](C)CO)C(=O)c2cc(NS(=O)(=O)c3ccccc3)ccc2O1	3[16.7 µM]	nt	-16	-5	0	3
O=C(C[C@@H]1C=C[C@H](NC(=O)CC2CC2)[C@H](CO)O1)NCc1ccccc1	nt	nt	-6	nt	2	9
CN1[C@@H]2CN(C(=O)C3CCOCC3)c3ccccc3[C@@H]2[C@@H]1CO	nt	nt	8	-1	6	40*
COc1ccc(Cc2c(-c3ccco3)nc3c(C)cc(Br)cn23)c(C)c1	73*	0	-5	3	nt	23*
CCOc1ccc(OCc2cccc(C(=O)N3CCOCC3)c2)cc1	84*	1	-11	3	nt	nt
C[C@@H]1CN([C@@H](C)CO)C(=O)c2cc(NC(=O)Nc3ccc(F)cc3)ccc2O[C@@H](C)CCCCO[C@H]1CN(C)C(=O)c1ccccc1	11[16.7 µM]	nt	2	4	0	-7
O=C1CC(C(=O)N(CC2CCCO2)C(C(=O)NC2CCCCC2)c2ccncc2)CS1 (stereo not drawn)	78*	7	-2	0	nt	nt
CCOC(=O)C1=C(C)N(C)C(=S)N(C)C1c1ccc(OC)cc1 (stereo not drawn)	5	-3	13	nt	0	2
C[C@@H]1CN([C@@H](C)CO)C(=O)c2cc(NC(=O)c3ccncc3)ccc2O[C@H]1CN(C)Cc1ccncc1	67*[16.7 µM]	nt	6	-2	2	-2
C=CCNC(=O)c1ccccc1NC(=O)c1ccc(Cl)c(S(=O)(=O)Nc2ccccc2)c1	35	nt	nt	1	-36*	-3
C[C@@H]1CCCCO[C@@H](CN(C)Cc2ccc(Cl)c(Cl)c2)[C@@H](C)CN([C@H](C)CO)C(=O)c2cc(NS(=O)(=O)c3ccc(F)cc3)ccc2O1	-1[16.7 µM]	-10	-10	2	5	-7
C[C@@H]1CN([C@@H](C)CO)C(=O)c2cc(NC(=O)Nc3ccc4c(c3)OCO4)ccc2O[C@H]1CN(C)S(=O)(=O)c1ccc(Cl)cc1	-2[16.7 µM]	3	6	-1	-2	-5
Cc1cccc(-c2ccc([C@@H]3[C@H](CO)N4CCCCN(S(=O)(=O)c5ccccc5C)C[C@@H]34)cc2)c1	nt	nt	-22	5	-43*	-14
CCCC1CC(C(=O)NC(C(C)Cl)C2OC(SC)C(O)C(O)C2O)N(C)C1 (stereo not drawn)	42	0	5	3	-32*	?
Cc1noc(C)c1NC(=O)N[C@@H]1C=C[C@@H](CC(=O)NCCCN(C)C)O[C@H]1CO	nt	-3	0	3	-2	10
COc1ccc2c3c([nH]c2c1)[C@H](CO)N(C(=O)Nc1cccc(F)c1)CC31CN(CC2CC2)C1	nt	12	-4	nt	-8	25*
O=C(Nc1ccc(F)cc1)N1C[C@H]2[C@@H](c3ccccc31)[C@H](CO)N2Cc1ccccc1Cl	nt	0	-17	-2	-20	4
Cc1ccc(OCC(=O)NC2CC(C)(C)NC(C)(C)C2)c(C)c1	6	-6	2	8	13	-6
CCNC(=O)C1CC(=O)N(Cc2ccc(F)cc2)C(=Nc2ccc(OC)cc2)S1 (stereo not drawn)	nt	nt	nt	nt	7	nt
SMILES	Env fusion inh	FN deposition inh	PGC1a acetyl inh	PglD inh	Ecoli rRNA inh	DENV2 CPE
C[C@@H]1CN([C@@H](C)CO)C(=O)c2cc(NC(=O)Nc3ccc(F)cc3)ccc2O[C@@H](C)CCCCO[C@H]1CN(C)C(=O)Cc1ccccc1	10[16.7 µM]	nt	0	2	-2	3
C/C=C/c1ccc(C2[C@@H]3CN(C(=O)Nc4ccc(C(F)(F)F)cc4)C[C@H]2N3)cc1 (stereo partly drawn)	nt	3	1	nt	-57	41*!
O=C(C[C@@H]1C[C@@H]2c3cc(NC(=O)Nc4ccccc4F)ccc3O[C@@H]2[C@H](CO)O1)NC1CCCC1	-4[16.7 µM]	-12	-8	5	-4	49*
CCOC(=O)c1c(C)nc(C)c(C(=O)OCC)c1-c1ccc(OC)cc1	nt	nt	-4	1	-38*	-3
C[C@H]1CCCCO[C@@H](CN(C)C(=O)Nc2ccc(F)cc2)[C@@H](C)CN([C@@H](C)CO)C(=O)c2cc(NS(=O)(=O)c3ccccc3)ccc2O1	7[16.7 µM]	nt	-6	-3	0	-12
CCCC(=O)Nc1ccc2c(c1)OC[C@@H](C)N(Cc1ccncc1)C[C@H](C)[C@@H](OC)CN(C)C2=O	8[16.7 µM]	6	nt	1	-2	25*
COC(=O)CN1C(c2ccccc2)=Nc2ccc(Cl)cc2C1c1ccccc1 (stereo not drawn)	105*	-2	6	0	nt	nt
COc1ccc(NC(=O)Nc2ccc3c(c2)C(=O)N([C@H](C)CO)C[C@H](C)[C@@H](CN(C)S(=O)(=O)c2cn(C)cn2)O3)cc1	3[16.7 µM]	1	0	0	-1	-7
COC(=O)c1ccccc1NC(=O)C1COc2ccccc2O1 (stereo not drawn)	nt	nt	-20	-2	nt	nt
CCC(=O)Nc1sc(Cc2ccc3c(c2)OCO3)c(C)c1C(N)=O	4	6	0	nt	-26*	6
CC(C)N(Cc1nc(-c2ccc(Cl)cc2)no1)C(=O)CN(C)S(=O)(=O)c1ccc(Cl)cc1	nt	nt	-6	0	2	nt
COc1ccc(S(=O)(=O)Nc2ccc3c(c2)C(=O)N([C@@H](C)CO)C[C@@H](C)[C@@H](CN(C)C(=O)NC(C)C)OCCCC[C@@H](C)O3)cc1	-27[16.7 µM]	nt	-16	2	-1	6
COc1ccc(/C=N/Nc2cc(C)nc3ccccc23)cc1	2	9	nt	-9	-30	-29
CC(=O)c1c(C)[nH]c(C(=O)OCC(=O)Nc2ccc(C)cc2[N+](=O)[O-])c1C	88*	1	nt	nt	nt	nt
